Data: paper PMC2889768 (Diabetes, 2010)
Read-outs that look alike come from different tables or passages of the source. Blank lines part the entries; values can stand above or below the compound they belong to.

Experiments:
[1] = biological target: NCX1.1 (Homo sapiens, UniProt P32418); experiment: excised inside-out patch-clamp, recombinant forward-mode; assay type: biochemical
[2] = biological target: NCX1.3 (Homo sapiens, UniProt P32418); experiment: excised inside-out patch-clamp, recombinant forward-mode; assay type: biochemical
Method in brief: (§1)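 Excised inside-out patches at 22 ± 1°C from tsA201 cells 24–72 h after calcium-phosphate cotransfection with human NCX1 splice-variant cDNA plus GFP. Patch held at 0 mV. Forward-mode current elicited by raising Ca2+c […]. Peak is the maximal current after activation, late current is at 1 min, total current is the AUC. Concentration-response fitted with the Hill equation. DMSO 0.1% final.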

[3] = biological target: NCX1.7 (Homo sapiens, UniProt P32418); experiment: as above; assay type: biochemical
Method in brief: as §1

[4] = biological target: NCX1.11 (Homo sapiens, UniProt P32418, INS637ALLLNEL); experiment: as above; assay type: biochemical; conditions: 5 μmol/l; n = 8
Method in brief: as §1

[5] = biological target: NCX1.4 (Rattus norvegicus, UniProt Q01728); experiment: excised inside-out patch-clamp, recombinant forward-mode; assay type: biochemical; conditions: 5 μmol/l; exon B replaced with A in rat NCX1.3
[6] = test system: β-cell L-type calcium channels; assay type: cell-based, mouse; conditions: 1 μmol/l; n = 7
[7] = test system: β-cell L-type calcium channels; assay type: cell-based, human; conditions: 1 μmol/l
[8] = test system: mouse islets; experiment: Fura-2 calcium imaging of mouse islets; assay type: cell-based
[9] = test system: mouse β-cells; experiment: membrane capacitance, depolarization-induced exocytosis in mouse β-cells; assay type: cell-based; conditions: 1 μmol/l; train of 10 depolarizations; n = 6; control 36.04 ± 4.87
Method in brief: (§2)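 Islets dispersed 2 h post-isolation with 0.0025% trypsin in Ca2+-free buffer and plated on poly-D-lysine coverslips. Mouse cells cultured in medium 199, human cells in DMEM, both with 5.6 mmol/l glucose. Cells exposed to 1 μmol/l test compound for at least 5 min. Exocytosis elicited by 10 × 500-ms depolarisations (1 Hz) from −70 to 0 mV. Total is the summed capacitance increase, normalised as fF/pF. β- and α-cells identified post hoc by insulin or glucagon immunostaining.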

[10] = test system: human β-cells; experiment: membrane capacitance, depolarization-induced exocytosis in human β-cells; assay type: cell-based; conditions: 1 μmol/l; train of 10 depolarizations; n = 4; control 13.01 ± 5.64
Method in brief: as §2

[11] = test system: mouse α-cells; experiment: membrane capacitance, depolarization-induced exocytosis in mouse α-cells; assay type: cell-based; conditions: 1 μmol/l
Method in brief: as §2

[12] = test system: β-cells; experiment: membrane capacitance, calcium infusion experiments; assay type: cell-based; conditions: 1 μmol/l; infusion of 200 nmol/l free Ca2+
Method in brief: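 Whole-cell capacitance in dispersed islet cells with pipette Ca2+ buffered to 200 nmol/l free with EGTA, so Ca2+ is infused directly. Recorded with or without 1 μmol/l test compound, applied for at least 5 min. β-cells identified post hoc by insulin immunostaining.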

[13] = test system: mouse islets; experiment: glucose-stimulated insulin secretion, mouse islet perifusion; assay type: cell-based; conditions: 1 μmol/l
Method in brief: (§3)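 Islets (BALB/c mouse, or human from three donors) preincubated 2 h at 37°C in low-glucose KRB (2.8 mmol/l glucose, 24 NaHCO3, 0.5% BSA, pH 7.4) ± 1 μmol/l test compound, with a solution change at 1 h. Groups of 25 islets perifused at 0.25 ml/min and 37°C: 10 min at 2.8 mmol/l, then 40 min at 11.1 mmol/l glucose. Fractions every 2 min; insulin by ELISA, as ng/ml per 25 islets or 11.1/2.8 fold change.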

[14] = test system: human islets; experiment: glucose-stimulated insulin secretion, human islet perifusion; assay type: cell-based; conditions: 1 μmol/l
Method in brief: as §3

[15] = intraperitoneal glucose tolerance tests in mice; assay type: in vivo; conditions: preliminary, data not shown
[16] = test system: cardiac L-type calcium channel; conditions: read-out: IC50s, cardiac L-type calcium channel; cited from earlier work

- inhibition of total FM NCX1.1 activity ([1]; 5 μmol/l): failed to inhibit
- IC50 ([1]; read-out: IC50, inhibition of total FM NCX1.1 activity, cardiac splice variant, total current (AUC), tsA201 cells): 43 µM
- inhibition of recombinant β-cell NCX1.3 FM current ([2]; 1 μmol/l): ~25%
- reduction in total FM NCX1.3 activity ([2]; 5 μmol/l, n = 10): 69.45 ± 3.12%
- IC50 ([2]; read-out: IC50, FM late current NCX1.3, late current, 1 min postactivation): 2.15 ± 0.26 µM
- IC50 ([2]; read-out: IC50, FM peak current NCX1.3, peak current): 5.59 ± 0.28 µM
- inhibition of recombinant β-cell NCX1.7 FM current ([3]; 1 μmol/l): ~25%
- reduction in total FM NCX1.7 activity ([3]; 5 μmol/l, n = 10): 65.57 ± 3.20%
- IC50 ([3]; read-out: IC50, FM late current NCX1.7, late current, 1 min postactivation): 1.72 ± 0.09 µM
- IC50 ([3]; read-out: IC50, FM peak current NCX1.7, peak current): 4.71 ± 0.15 µM
- reduction in total current, FM NCX1.11 [4]: 64.3 ± 2.92%
Structure (SMILES): N=C(N)SCCc1ccc(OCc2ccc([N+](=O)[O-])cc2)cc1 [KB-R7943]
- FM KB-R7943 sensitivity of NCX1.4 [5]: dramatically decreased FM KB-R7943 sensitivity
- reduction in total Ba2+ current, mouse β-cells [6]: 32.66 ± 3.74%
- reduction in total Ba2+ current, human β-cells [7]: 29.54 ± 3.18%
- rate of calcium clearance after removal of the tolbutamide/KCl challenge ([8]; 1 μmol/l): significantly slowed
- increase in Ca2+c when added concurrently with tolbutamide ([8]; 1 μmol/l KB-R7943 + 20 μmol/l tolbutamide, 2.8 mmol/l glucose, n = 9): 19.95 ± 6.92%
- effect on Ca2+c levels when applied alone ([8]; 1 μmol/l, 2.8 mmol/l glucose): failed to significantly increase
- increase to the peak Ca2+c response ([8]; 1 μmol/l, 11.1 mmol/l glucose challenge): 83.44 ± 18.27%
- increase of average Ca2+c (AUC) ([8]; 1 μmol/l, 11.1 mmol/l glucose challenge, n = 9): 79.98 ± 8.73%
- effect on Ca2+c levels in the presence of KCl ([8]; 1 μmol/l, 15 mmol/l KCl): significantly increases
- change in total capacitance, mouse β-cells [9]: 118.22 ± 33.48 fF/pF
- total change in capacitance, human β-cells [10]: 100.20 ± 28.82 fF/pF
- depolarization-induced capacitance response, mouse α-cells [11]: did not significantly alter
- rate at which the capacitance increased, presence vs absence of KB-R7943 [12]: not significantly different
- insulin secretion, mouse islets ([13]; 2.8 mmol/l glucose): without effect
- first- and second-phase insulin secretion, mouse islets ([13]; 11.1 mmol/l glucose): significantly enhanced
- insulin secretion, human islets ([14]; 2.8 mmol/l glucose): without effect
- first- and second-phase insulin secretion, human islets ([14]; 11.1 mmol/l glucose): significantly enhanced
- blood glucose in intraperitoneal glucose tolerance test [15]: only showed a trend toward KB-R7943 lowering blood glucose
- IC50 [16]: 3 to 7 µM

Structure (SMILES): CCCCNC(=O)NS(=O)(=O)c1ccc(C)cc1 [tolbutamide, Tolbutamide]
- increase in the 340/380 nm ratio (Ca2+c) ([8]; 20 μmol/l tolbutamide, 2.8 mmol/l glucose, n = 9): 0.45 ± 0.04
- decrease of elevation in Ca2+c upon a second tolbutamide challenge ([8]; 20 μmol/l tolbutamide, 2.8 mmol/l glucose, n = 11): 21.87 ± 4.58%
